Calls of active or inactive are those of the source. No cut-off for these calls is given here.

Experimental findings from ChEMBL document CHEMBL1153806, “Preclinical efficacy of a carboxylesterase 2-activated prodrug of doxazolidine” (J Med Chem, 2009) are described below.

One series concerns HepG2. Nature of the series: Antitumor activity against human HepG2 cells expressing CES2 gene xenografted in NOD/SCID mouse assessed as inhibition of tumor growth at 4 to 5 mg/kg, iv administered on day 7, 14 and 21 after tumor implantation. The class given is functional, organism-based. An outline of the steps:
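NOD/SCID females, 4–6 weeks old, each given ~1.5 × 10⁷ N-Hep G2 cells s.c. in the left flank; 10 mice/group. Dosed i.v. by tail vein on days 7, 14 and 21, in mg/kg Dox-equivalent, from DMSO diluted into D5W (5% DMSO/95% D5W), 100 µL/mouse. Vehicle-only controls. The 3 mg/kg group was redosed at 5 mg/kg on days 45 and 52. Tumor volume (π × short diameter² × long diameter/6) measured weekly.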
In general terms: Xenograft models place foreign cells or tissue in a host animal.

Series [1] can be described thus: Toxicity in NOD/SCID mouse xenografted with human HepG2 cells expressing CES2 gene assessed as mortality rate at 3 mg/kg, iv administered on day 7, 14 and 21 after tumor implantation. It counts as organism-based. The arrangement: dose 3 mg/kg, route intravenous. As to conditions: in vivo, read-out: Activity. In a few lines: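 Female NOD/SCID mice, 4–6 weeks old, 10 per group. About 1.5 × 10⁷ N-Hep G2 cells were injected s.c. into the left flank. Tail-vein i.v. dosing (mg/kg Dox-equivalent weight) was given on days 7, 14 and 21. Vehicle was 5% DMSO/95% D5W, and controls received vehicle only. Body weight was measured weekly over the first 5 weeks. Survival was followed to study end.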

The subject of series [2] is NCI-H1435. The experiment in a line: Antitumor activity against human NCI-H1435 cells expressing CES2 gene xenografted in athymic nude mouse assessed as inhibition of tumor growth at 2.5 mg/kg, iv administered on day 7, 14 and 21 after tumor implantation. The class given is functional, organism-based. The arrangement: dose 2.5 mg/kg. In a few lines:
(§1)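 Athymic nude females, 4–6 weeks old, given ~2 × 10⁶ H1435 cells s.c. in the left flank on day 0; 10 mice/group. I.v. tail-vein doses (Dox-equivalent mg/kg) in 5% DMSO/95% D5W on days 7, 14 and 21, with all groups retreated on days 56, 63 and 70; vehicle controls. Caliper volume π × short² × long/6. Cube roots analysed with day-7 size as baseline covariate, by period.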

The subject of series [3] is NCI-H1435. The experiment in a line: Antitumor activity against human NCI-H1435 cells expressing CES2 gene xenografted in pentyl PABC-doxazolidine-pretreated athymic nude mouse assessed as inhibition of tumor growth at 2.5 mg/kg, iv administered on day 56 after tumor implantation. It counts as functional, organism-based. Also on record: dose 2.5 mg/kg. An outline of the steps: as §1

The subject of series [4] is NCI-H1435. The experiment in a line: Antitumor activity against human NCI-H1435 cells expressing CES2 gene xenografted in pentyl PABC-doxazolidine-pretreated athymic nude mouse assessed as inhibition of tumor growth at 2.5 mg/kg, iv administered on day 63 after tumor implantation. The class given is functional, organism-based. Also on record: dose 2.5 mg/kg. An outline of the steps: as §1

The subject of series [5] is NCI-H1435. Nature of the series: Antitumor activity against human NCI-H1435 cells expressing CES2 gene xenografted in pentyl PABC-doxazolidine-pretreated athymic nude mouse assessed as inhibition of tumor growth at 2.5 mg/kg, iv administered on day 70 after tumor implantation. The arrangement: dose 2.5 mg/kg. The class given is functional, organism-based. An outline of the steps: as §1

Series [6] deals with Mus musculus. The experiment in a line: Toxicity in athymic nude mouse xenografted with human NCI-H1435 cells expressing CES2 gene at 3 to 4 mg/kg, iv administered on day 7, 14 and 21 after tumor implantation. It counts as organism-based. As to conditions: in vivo. Also on record: dose 3-4 mg/kg, route intravenous.
In series [7] the test system is Mus musculus. The experiment in a line: Toxicity in athymic nude mouse xenografted with human NCI-H1435 cells expressing CES2 gene assessed as occurrence of diarrhea at 3 to 4 mg/kg, iv administered on day 7, 14 and 21 after tumor implantation. As to conditions: in vivo. Also on record: dose 3-4 mg/kg, route intravenous. It counts as organism-based.
Series [8] relates to Mus musculus. The experiment in a line: Toxicity in NOD/SCID mouse xenografted with human HepG2 cells expressing CES2 gene assessed as occurrence of diarrhea at 3 mg/kg, iv administered on day 7, 14 and 21 after tumor implantation. It counts as organism-based. Conditions: in vivo. The arrangement: dose 3 mg/kg, route intravenous.
Series [9] concerns NCI-H1435. Nature of the series: Antitumor activity against human NCI-H1435 cells expressing CES2 gene xenografted in athymic nude mouse assessed as reduction in tumor size at 2.5 mg/kg, iv administered on day 7, 14 and 21 after tumor implantation. Also on record: dose 2.5 mg/kg. The class given is functional, organism-based. An outline of the steps:
as §1

The test system of series [10] is NCI-H1435. Nature of the series: Antitumor activity against human NCI-H1435 cells expressing CES2 gene xenografted in athymic nude mouse assessed as slowing of tumor growth at 2.5 mg/kg, iv administered as three weekly infusion from day 21 to 56 after tumor implantation. The class given is functional, organism-based. Also on record: dose 2.5 mg/kg. An outline of the steps:
as §1

The test system of series [11] is Mus musculus. Nature of the series: Toxicity in athymic nude mouse xenografted with human NCI-H1435 cells expressing CES2 gene assessed as myofibril disorganization and vacuolization of heart tissue administered with six iv injection of 2.5 mg/kg by hematoxylin/eosin staining-based microscopy. It counts as organism-based. Also on record: dose 2.5 mg/kg, route intravenous. As to conditions: in vivo. In a few lines: (§2)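 Hearts and livers taken from the H1435 nude-mouse study (six i.v. injections) after CO₂/cervical dislocation. Fixed in 10% formalin for 24 h, paraffin-embedded, and cut at 4 µm. Slides deparaffinized in xylene and ethanol, stained with Mayer's hematoxylin for 2 min, blued in 1% ammonium hydroxide, and counterstained with eosin for 30 s. Examined by light microscopy.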

The test system of series [12] is Mus musculus. Nature of the series: Toxicity in athymic nude mouse xenografted with human NCI-H1435 cells expressing CES2 gene assessed as occurrence of cardiomyocyte necrosis administered with six iv injection of 2.5 mg/kg by hematoxylin/eosin staining-based microscopy. The class given is organism-based. The arrangement: dose 2.5 mg/kg, route intravenous. Conditions: in vivo. In a few lines:
as §2

Series [13] concerns Mus musculus. The experiment in a line: Toxicity in athymic nude mouse xenografted with human NCI-H1435 cells expressing CES2 gene assessed as appearance of fibrotic damage in heart tissue administered with six iv injection of 2.5 mg/kg by hematoxylin/eosin staining-based microscopy. The class given is organism-based. The arrangement: dose 2.5 mg/kg, route intravenous. Conditions: in vivo. In a few lines: as §2

In series [14] the test system is Mus musculus. Nature of the series: Toxicity in athymic nude mouse xenografted with human NCI-H1435 cells expressing CES2 gene assessed as uniformity in punktate staining pattern of hepatocytes administered with six iv injection of 2.5 mg/kg by hematoxylin/eosin staining-based microscopy. The class given is organism-based, Hepatocyte. The arrangement: dose 2.5 mg/kg, route intravenous. In a few lines: as §2

The subject of series [15] is Mus musculus. Nature of the series: Toxicity in athymic nude mouse xenografted with human NCI-H1435 cells expressing CES2 gene assessed as lipid […] in hepatocytes administered with six iv injection of 3 to 4 mg/kg by hematoxylin/eosin staining-based microscopy. The class given is organism-based, Hepatocyte. Also on record: dose 3-4 mg/kg, route intravenous. In a few lines:
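Female athymic nude mice, 4–6 weeks old, 10 per group. About 2 × 10⁶ H1435 cells were implanted s.c. into the left flank. I.v. tail-vein doses (Dox-equivalent) were given on days 7, 14, 21, 56, 63 and 70 in 5% DMSO/95% D5W. At sacrifice, organs were fixed in 10% formalin for 24 h and paraffin-embedded. Sections were cut at 4 µm and stained with hematoxylin/eosin for microscopy.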

Series [16] relates to Mus musculus. Nature of the series: Toxicity in athymic nude mouse xenografted with human NCI-H1435 cells expressing CES2 gene assessed as occurrence of fatty liver administered with six iv injection of 2.5 mg/kg by hematoxylin/eosin staining-based microscopy. Also on record: dose 2.5 mg/kg, route intravenous. It counts as organism-based. As to conditions: in vivo. In a few lines: as §2

For series [17], the system named is Mus musculus. Nature of the series: Toxicity in athymic nude mouse xenografted with human NCI-H1435 cells expressing CES2 gene assessed as vacuolar degeneration of kidney tissue administered with six iv injection of 2.5 mg/kg by hematoxylin/eosin staining-based microscopy. It counts as organism-based. Also on record: dose 2.5 mg/kg, route intravenous. Conditions: in vivo. An outline of the steps:
(§3)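 Kidney and ileum taken from the H1435 nude-mouse study (six i.v. injections). Formalin-fixed for 24 h, paraffin-embedded, and cut into 4 µm sections. Sections deparaffinized in xylene, rehydrated through an ethanol series, stained in Harris hematoxylin for 50 s with eosin, then dehydrated and mounted. Morphology assessed by microscopy.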

Series [18] has as its system Mus musculus. The experiment in a line: Toxicity in athymic nude mouse xenografted with human NCI-H1435 cells expressing CES2 gene assessed as vacuolar damage in ileum administered with six iv injection of 2.5 mg/kg by hematoxylin/eosin staining-based microscopy. The class given is organism-based. Also on record: dose 2.5 mg/kg, route intravenous. Conditions: in vivo. In a few lines:
as §3

Series [19] relates to Mus musculus. The experiment in a line: Toxicity in athymic nude mouse xenografted with human NCI-H1435 cells expressing CES2 gene assessed as inflammatory cell infiltration in ileum administered with six iv injection of 2.5 mg/kg by hematoxylin/eosin staining-based microscopy. The class given is organism-based. Also on record: dose 2.5 mg/kg, route intravenous. As to conditions: in vivo. In a few lines:
as §3

In the case of `COc1cccc2c1C(=O)c1c(O)c3c(c(O)c1C2=O)C[C@@](O)(C(=O)CO)C[C@@H]3O[C@H]1C[C@H](N)[C@H](O)[C@H](C)O1` [DOXORUBICIN], the inhibition entry in the series on HepG2 and with NCI-H1435 [2] was “Active” throughout. For the same compound, the mortality in series [1] came out at 70%. The inhibition entry in the series with NCI-H1435 [3], with NCI-H1435 [4] and in the series with NCI-H1435 [5] was “inactive” throughout. For the same compound, the Activity entry is on record as “Non-toxic” in the series on Mus musculus [6]; “Non-toxic” in the series on Mus musculus [7]; “Non-toxic” in the series on Mus musculus [8]; “Toxic” with Mus musculus [11]; “Toxic” with Mus musculus [12]; “Toxic” in the series on Mus musculus [13]. Also, the Activity result with Mus musculus [14] is recorded as “Non-toxic”; in the series on Mus musculus [15], “Toxic”; in the series with Mus musculus [16], “Non-toxic”; with Mus musculus [17], “Toxic”; in the series with Mus musculus [18], “Non-toxic”; with Mus musculus [19] it was “Non-toxic”. Further, the result with NCI-H1435 [9] and in the series with NCI-H1435 [10] was Active.

Regarding `COc1cccc2c1C(=O)c1c(O)c3c(c(O)c1C2=O)C[C@@](O)(C(=O)CO)C[C@@H]3O[C@H]1C[C@@H]2NCO[C@@H]2[C@H](C)O1` [DOXAZOLIDINE], the Activity entry in the series on Mus musculus [15] is “Toxic”.
